This is an account of results in ChEMBL document CHEMBL3860038, “Discovery of (R,E)-N-(7-Chloro-1-(1-[4-(dimethylamino)but-2-enoyl]azepan-3-yl)-1H-benzo[d]imidazol-2-yl)-2-methylisonicotinamide (EGF816), a Novel, Potent, and WT Sparing Covalent Inhibitor of Oncogenic (L858R, ex19del) and Resistant (T790M) EGFR Mutants for the Treatment of EGFR Mutant …” (J Med Chem, 2016).

The target in data set [1] is T1, Epidermal growth factor receptor (Homo sapiens, UniProt P00533, L858R/T790M). Briefly: Inhibition of N-terminal 6x-HIS-tagged human recombinant EGFR (696 to 1022 residues) L858R/T790M mutant expressed in Sf9 cells pre-incubated for 0 mins followed by 1 mM ATP addition by HTRF assay. In short, it runs like this:
(§1)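 HTRF kinase assay on the EGFR L858R-T790M kinase domain at 1 mM ATP. Compound with either no preincubation or a 90 min enzyme/compound preincubation.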

The target in data set [2] is T1, Epidermal growth factor receptor. Briefly: Inhibition of N-terminal 6x-HIS-tagged human recombinant EGFR (696 to 1022 residues) L858R/T790M mutant expressed in Sf9 cells pre-incubated for 90 mins followed by 1 mM ATP addition by HTRF assay. In short, it runs like this:
as §1
(In general: TR-FRET usually uses a lanthanide donor and a delayed reading to cut background.)

The target is the same in data set [3]. Briefly: Inhibition of EGFR L858R/T790M mutant (unknown origin) phosphorylation expressed in mouse NIH/3T3 cells incubated for 3 hrs by ELISA method. In kind it is cell-based. In short, it runs like this:
(§2)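 Engineered NIH-3T3 cells expressing L858R-T790M, L858R or WT EGFR. 3 h compound treatment, then cellular phospho-EGFR target modulation read-out. IC50 averaged from at least duplicates.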
Background: ELISA stands for enzyme-linked immunosorbent assay.

Data set [4] deals with T2, Epidermal growth factor receptor (Homo sapiens, UniProt P00533, L858R). Briefly: Inhibition of EGFR L858R mutant (unknown origin) phosphorylation expressed in mouse NIH/3T3 cells incubated for 3 hrs by ELISA method. In kind it is cell-based. The procedure, abridged: as §2
T2 sequence (P00533 25-1210 L858R limits assumed): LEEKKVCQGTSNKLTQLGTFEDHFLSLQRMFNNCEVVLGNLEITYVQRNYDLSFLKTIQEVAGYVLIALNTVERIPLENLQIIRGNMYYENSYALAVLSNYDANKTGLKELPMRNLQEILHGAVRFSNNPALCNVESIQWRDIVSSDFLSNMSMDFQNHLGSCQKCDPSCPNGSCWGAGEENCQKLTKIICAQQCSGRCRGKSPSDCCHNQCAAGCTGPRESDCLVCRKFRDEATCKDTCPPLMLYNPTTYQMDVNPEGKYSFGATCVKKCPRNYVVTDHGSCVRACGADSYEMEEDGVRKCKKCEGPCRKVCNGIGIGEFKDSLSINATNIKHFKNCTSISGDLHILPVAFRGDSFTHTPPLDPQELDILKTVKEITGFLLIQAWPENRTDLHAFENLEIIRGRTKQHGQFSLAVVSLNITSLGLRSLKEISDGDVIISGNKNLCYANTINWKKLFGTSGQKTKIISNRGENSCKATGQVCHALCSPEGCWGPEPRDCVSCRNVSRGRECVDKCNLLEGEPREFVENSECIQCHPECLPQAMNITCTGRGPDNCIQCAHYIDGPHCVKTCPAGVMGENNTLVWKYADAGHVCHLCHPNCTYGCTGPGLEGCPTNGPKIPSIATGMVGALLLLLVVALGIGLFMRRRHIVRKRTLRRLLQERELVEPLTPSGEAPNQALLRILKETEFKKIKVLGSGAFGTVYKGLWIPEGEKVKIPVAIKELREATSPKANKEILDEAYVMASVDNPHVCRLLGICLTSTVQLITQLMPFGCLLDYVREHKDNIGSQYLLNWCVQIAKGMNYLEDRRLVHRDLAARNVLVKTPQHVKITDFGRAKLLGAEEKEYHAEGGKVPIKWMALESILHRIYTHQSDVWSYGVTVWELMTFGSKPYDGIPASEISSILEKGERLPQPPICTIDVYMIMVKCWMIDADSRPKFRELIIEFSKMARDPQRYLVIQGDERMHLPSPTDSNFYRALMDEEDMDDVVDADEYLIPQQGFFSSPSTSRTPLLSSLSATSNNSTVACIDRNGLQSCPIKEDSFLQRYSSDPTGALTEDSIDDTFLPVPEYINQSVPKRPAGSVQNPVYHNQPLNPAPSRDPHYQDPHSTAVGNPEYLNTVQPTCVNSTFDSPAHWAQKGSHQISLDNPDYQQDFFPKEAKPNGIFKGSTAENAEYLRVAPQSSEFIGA
The target of data set [5] is T3, Epidermal growth factor receptor (Homo sapiens, UniProt P00533). Put plainly: Inhibition of wild type human EGFR phosphorylation expressed in mouse NIH/3T3 cells incubated for 3 hrs by ELISA method. In kind it is cell-based. In short, it runs like this:
as §2

The target in data set [6] is T1, Epidermal growth factor receptor. Briefly: Inhibition of EGFR L858R/T790M mutant phosphorylation in human patient derived H1975 cells incubated for 3 hrs by ELISA method. In kind it is cell-based.
In data set [7] the target is T2, Epidermal growth factor receptor. Briefly: Inhibition of EGFR L858R mutant phosphorylation in human patient derived H3255 cells incubated for 3 hrs by ELISA method. In kind it is cell-based.
Data set [8] in a line: Inhibition of EGFR E746 to A750 deletion mutant phosphorylation in human patient derived HCC827 cells incubated for 3 hrs by ELISA method. In kind it is cell-based. The settings on record: HCC827, 3 h. The procedure, abridged: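 HCC827 cells plated at 7500/well in 5% FBS/RPMI and left overnight at 37 °C. Then 3 h with a 12-point compound dilution series, no EGF stimulation. Lysed in Triton/protease/phosphatase-inhibitor buffer. Phospho-EGFR (Y1173) read by sandwich ELISA: anti-EGFR capture, anti-phospho-EGFR, anti-rabbit-HRP, chemiluminescence. IC50 from at least duplicates.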

The target of data set [9] is T3, Epidermal growth factor receptor. Put plainly: Inhibition of wild type EGFR phosphorylation in human HaCaT cells incubated for 3 hrs by ELISA method. In kind it is cell-based.
Data set [10] in a line: Aqueous solubility of the compound at pH 6.8. In kind it is physicochemical.
The target in another data set is Cytochrome P450 3A4 (Homo sapiens, UniProt P08684). Briefly: Inhibition of CYP3A4 (unknown origin). In kind it is ADME.
Cytochrome P450 3A4, sequence (P08684 whole entry): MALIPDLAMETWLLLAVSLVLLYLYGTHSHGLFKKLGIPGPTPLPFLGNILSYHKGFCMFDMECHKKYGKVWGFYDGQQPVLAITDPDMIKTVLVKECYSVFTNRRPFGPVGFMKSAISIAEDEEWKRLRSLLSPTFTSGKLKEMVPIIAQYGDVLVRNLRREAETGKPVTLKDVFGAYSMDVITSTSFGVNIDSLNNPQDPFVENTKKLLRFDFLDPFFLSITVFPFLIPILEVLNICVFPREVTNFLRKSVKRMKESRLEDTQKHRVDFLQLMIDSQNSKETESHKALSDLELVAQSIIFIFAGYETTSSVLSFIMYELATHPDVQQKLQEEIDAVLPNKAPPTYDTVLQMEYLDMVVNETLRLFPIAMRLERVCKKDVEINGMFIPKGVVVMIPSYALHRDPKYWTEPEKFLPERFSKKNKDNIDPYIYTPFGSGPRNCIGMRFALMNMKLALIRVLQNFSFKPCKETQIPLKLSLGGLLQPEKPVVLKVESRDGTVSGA
Another data set concerns the target Cytochrome P450 2D6 (Homo sapiens, UniProt P10635). Put plainly: Inhibition of CYP2D6 (unknown origin). In kind it is ADME.
In another data set the target is Cytochrome P450 2C9 (Homo sapiens, UniProt P11712). Put plainly: Inhibition of CYP2C9 (unknown origin). In kind it is ADME.
Cytochrome P450 2C9, sequence (P11712 whole entry): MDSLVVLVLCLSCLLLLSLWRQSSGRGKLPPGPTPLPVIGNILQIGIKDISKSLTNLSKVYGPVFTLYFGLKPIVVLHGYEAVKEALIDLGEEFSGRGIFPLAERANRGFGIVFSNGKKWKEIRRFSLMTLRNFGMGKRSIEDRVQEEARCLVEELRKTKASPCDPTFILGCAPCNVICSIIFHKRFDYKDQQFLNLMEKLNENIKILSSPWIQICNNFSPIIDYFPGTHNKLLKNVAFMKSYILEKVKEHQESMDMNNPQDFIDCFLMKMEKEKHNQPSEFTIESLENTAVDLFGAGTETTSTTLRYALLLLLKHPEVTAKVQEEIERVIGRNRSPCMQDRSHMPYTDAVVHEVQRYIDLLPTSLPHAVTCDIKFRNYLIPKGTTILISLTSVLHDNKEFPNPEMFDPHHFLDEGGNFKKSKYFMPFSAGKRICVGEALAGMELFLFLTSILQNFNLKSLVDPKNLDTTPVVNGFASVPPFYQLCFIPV
Data set [11] in a line: Intrinsic clearance in human liver microsomes. The settings on record: read-out: CLH. In kind it is ADME. (Microsomes from liver hold many membrane-bound enzymes, among them those of drug oxidation.)
A short description of data set [12]: Intrinsic clearance in mouse liver microsomes. In kind it is ADME. The settings on record: read-out: CLH.
The nature of data set [13]: Clearance in balb/c mouse at 5 mg/kg, iv by liquid chromatography-tandem mass spectrometry. In kind it is ADME, organism-based. To be noted: in vivo. The procedure, abridged: (§3)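 Rodent PK in male balb/c mice and male Wistar rats; plasma drug levels by LC-MS/MS. Mouse oral dosing at 20 mg/kg, with compounds given as a 0.5% methylcellulose/0.5% Tween 80 suspension or as solutions (PEG300/D5W, or ethanol/PEG300 with Solutol or D5W), depending on compound.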

The nature of data set [14]: AUC in balb/c mouse at 20 mg/kg, po by liquid chromatography-tandem mass spectrometry. In kind it is ADME, organism-based. The settings on record: in vivo. In short, it runs like this:
as §3

Data set [15] can be described thus: Oral bioavailability in balb/c mouse at 20 mg/kg by liquid chromatography-tandem mass spectrometry. In kind it is ADME, organism-based. To be noted: in vivo. The procedure, abridged: as §3
Data set [16] is described as follows: Glutathione reactivity assessed as GSH adduct formation incubated for 1 hr using 10 mM glutathione. The procedure, abridged: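 Compound incubated 1 h with 10 mM glutathione; GSH adduct formation measured.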
Data set [17] can be described thus: Antitumor activity against human NCI-H1975 cells xenografted in Foxn1 nude mouse assessed as reduction in tumor volume at 50 mg/kg, po qd for 5 days relative to untreated control. In kind it is functional. The procedure, abridged: (§4)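 Female Foxn1 nude mice, H1975 cells inoculated subcutaneously. Randomized into groups once tumors reached 150−200 mm³, then dosed by oral gavage once daily for 5 days in 0.5% MC/0.5% Tween80 suspension (10 μL/g). Tumor volumes by caliper, (length × width × width)/2. %T/C = 100 × ΔT/ΔC, or % regression = 100 × ΔT/T_initial when ΔT < 0. Body weight recorded daily.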

A short description of data set [18]: Time duration during which free plasma concentration stays above in-vitro IC50 level in human NCI-H1975 cells xenografted Foxn1 nude mouse at 20 mg/kg, po qd for 5 days. In kind it is ADME, organism-based. To be noted: in vivo, 120 h. In short, it runs like this:
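H1975 xenografts in Foxn1 nude mice, oral dosing once daily for 5 days. Plasma sampled after the last dose on day 5, at 30 min, 3 h, 7 h and 24 h. Free drug exposure was compared with in vitro cellular IC50 across the dosing interval.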

A short description of data set [19]: Antitumor activity against human NCI-H1975 cells xenografted in Foxn1 nude mouse assessed as reduction in tumor volume at 20 mg/kg, po qd for 5 days relative to untreated control. In kind it is functional. The procedure, abridged: as §4
The subject of data set [20] is Mus musculus. Briefly: Toxicity in human NCI-H1975 cells xenografted Foxn1 nude mouse assessed as change in body weight at 50 mg/kg, po qd for 5 days (reference value: […]). In kind it is organism-based. To be noted: in vivo, 120 h.
The test system of data set [21] is Mus musculus. Put plainly: Toxicity in human NCI-H1975 cells xenografted Foxn1 nude mouse assessed as change in body weight at 20 mg/kg, po qd for 5 days (reference value: […]). In kind it is organism-based. The settings on record: in vivo, 120 h.
Data set [22] is described as follows: Clearance in dog at 1 mg/kg, iv by liquid chromatography-tandem mass spectrometry. In kind it is ADME, organism-based, Canis lupus familiaris. To be noted: in vivo.
Data set [23] in a line: Volume of distribution at steady state in dog at 1 mg/kg, iv by liquid chromatography-tandem mass spectrometry. In kind it is ADME, organism-based, Canis lupus familiaris. The settings on record: in vivo, read-out: Vdss.
The nature of data set [24]: Mean residence time in dog at 1 mg/kg, iv by liquid chromatography-tandem mass spectrometry. In kind it is ADME, organism-based, Canis lupus familiaris. The settings on record: in vivo.
Data set [25] in a line: AUC in dog at 1 mg/kg, iv by liquid chromatography-tandem mass spectrometry. In kind it is ADME, organism-based, Canis lupus familiaris. To be noted: in vivo.
A short description of data set [26]: AUC in dog at 10 mg/kg, po by liquid chromatography-tandem mass spectrometry. In kind it is ADME, organism-based, Canis lupus familiaris. To be noted: in vivo.
A short description of data set [27]: Cmax in dog at 10 mg/kg, po by liquid chromatography-tandem mass spectrometry. In kind it is ADME, organism-based, Canis lupus familiaris. On the set-up: dose 10 mg/kg, route oral. To be noted: in vivo.
Data set [28] in a line: Tmax in dog at 10 mg/kg, po by liquid chromatography-tandem mass spectrometry. In kind it is ADME, organism-based, Canis lupus familiaris. To be noted: in vivo.
Data set [29] in a line: Oral bioavailability in dog at 10 mg/kg by liquid chromatography-tandem mass spectrometry. In kind it is ADME, organism-based, Canis lupus familiaris. To be noted: in vivo.

A value given as a limit tells only on which side of the number the result lay.

T1 sequence (P00533 25-1210 T790M/L858R limits assumed): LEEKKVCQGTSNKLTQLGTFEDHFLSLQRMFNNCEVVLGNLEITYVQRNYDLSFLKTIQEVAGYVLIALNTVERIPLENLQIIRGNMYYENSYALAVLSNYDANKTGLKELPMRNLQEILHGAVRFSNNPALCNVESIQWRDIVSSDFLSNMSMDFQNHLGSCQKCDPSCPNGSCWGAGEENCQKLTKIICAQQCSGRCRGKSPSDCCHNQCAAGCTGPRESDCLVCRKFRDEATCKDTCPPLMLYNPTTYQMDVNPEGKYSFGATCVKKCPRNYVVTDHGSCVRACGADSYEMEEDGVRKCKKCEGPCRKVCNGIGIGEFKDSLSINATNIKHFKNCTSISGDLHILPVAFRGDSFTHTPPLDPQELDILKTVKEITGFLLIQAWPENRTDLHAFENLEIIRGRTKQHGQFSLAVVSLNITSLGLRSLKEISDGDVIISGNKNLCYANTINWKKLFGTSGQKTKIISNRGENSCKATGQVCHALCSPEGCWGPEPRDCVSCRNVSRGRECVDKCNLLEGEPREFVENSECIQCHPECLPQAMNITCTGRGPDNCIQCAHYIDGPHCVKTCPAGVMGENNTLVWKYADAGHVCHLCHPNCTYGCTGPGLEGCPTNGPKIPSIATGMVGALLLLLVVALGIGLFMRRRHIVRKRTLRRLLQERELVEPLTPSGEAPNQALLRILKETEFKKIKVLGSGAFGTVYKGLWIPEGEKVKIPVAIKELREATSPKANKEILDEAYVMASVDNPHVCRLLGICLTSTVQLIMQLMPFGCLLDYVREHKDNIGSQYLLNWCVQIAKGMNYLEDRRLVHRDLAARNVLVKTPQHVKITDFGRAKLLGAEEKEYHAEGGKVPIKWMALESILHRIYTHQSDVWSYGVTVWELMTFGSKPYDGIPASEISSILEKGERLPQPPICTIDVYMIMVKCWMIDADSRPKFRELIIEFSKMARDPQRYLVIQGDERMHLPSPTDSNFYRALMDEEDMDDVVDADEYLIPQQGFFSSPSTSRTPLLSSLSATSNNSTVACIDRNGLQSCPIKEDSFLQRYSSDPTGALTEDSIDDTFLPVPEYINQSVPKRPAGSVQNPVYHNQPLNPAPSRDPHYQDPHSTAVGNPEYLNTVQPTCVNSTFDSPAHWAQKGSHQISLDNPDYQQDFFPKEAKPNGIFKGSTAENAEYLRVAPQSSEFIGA
T3 sequence (P00533 whole entry): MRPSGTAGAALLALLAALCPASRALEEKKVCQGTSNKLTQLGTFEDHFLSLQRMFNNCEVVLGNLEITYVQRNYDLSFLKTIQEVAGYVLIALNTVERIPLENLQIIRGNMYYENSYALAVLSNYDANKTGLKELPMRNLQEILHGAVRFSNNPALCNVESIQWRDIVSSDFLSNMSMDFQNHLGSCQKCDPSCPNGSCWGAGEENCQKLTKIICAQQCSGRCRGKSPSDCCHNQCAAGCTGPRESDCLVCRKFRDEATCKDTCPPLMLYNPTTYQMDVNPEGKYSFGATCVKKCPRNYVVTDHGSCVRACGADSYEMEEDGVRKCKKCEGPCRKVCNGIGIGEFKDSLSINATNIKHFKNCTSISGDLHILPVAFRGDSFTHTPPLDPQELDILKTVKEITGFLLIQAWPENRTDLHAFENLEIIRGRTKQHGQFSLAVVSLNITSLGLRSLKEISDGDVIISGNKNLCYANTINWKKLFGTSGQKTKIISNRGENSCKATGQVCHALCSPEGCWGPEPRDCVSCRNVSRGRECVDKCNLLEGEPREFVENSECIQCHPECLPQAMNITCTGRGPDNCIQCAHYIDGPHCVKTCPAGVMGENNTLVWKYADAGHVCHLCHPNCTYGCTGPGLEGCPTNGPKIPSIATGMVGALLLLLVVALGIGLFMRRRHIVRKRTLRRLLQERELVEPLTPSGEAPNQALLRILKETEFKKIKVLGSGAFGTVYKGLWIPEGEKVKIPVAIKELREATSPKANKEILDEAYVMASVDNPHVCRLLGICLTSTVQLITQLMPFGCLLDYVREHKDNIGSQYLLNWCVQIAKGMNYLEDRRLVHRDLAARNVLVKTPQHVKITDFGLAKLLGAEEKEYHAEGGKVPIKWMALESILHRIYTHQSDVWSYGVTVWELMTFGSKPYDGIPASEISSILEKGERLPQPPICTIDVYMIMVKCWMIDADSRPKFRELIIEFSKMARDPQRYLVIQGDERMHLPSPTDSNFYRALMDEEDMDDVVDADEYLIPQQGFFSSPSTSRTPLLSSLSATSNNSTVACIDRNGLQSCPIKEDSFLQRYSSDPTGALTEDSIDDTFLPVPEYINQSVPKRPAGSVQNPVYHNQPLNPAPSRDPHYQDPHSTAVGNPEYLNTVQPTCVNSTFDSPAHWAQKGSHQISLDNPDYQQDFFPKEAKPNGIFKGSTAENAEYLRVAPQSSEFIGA
Cytochrome P450 2D6, sequence (P10635 whole entry): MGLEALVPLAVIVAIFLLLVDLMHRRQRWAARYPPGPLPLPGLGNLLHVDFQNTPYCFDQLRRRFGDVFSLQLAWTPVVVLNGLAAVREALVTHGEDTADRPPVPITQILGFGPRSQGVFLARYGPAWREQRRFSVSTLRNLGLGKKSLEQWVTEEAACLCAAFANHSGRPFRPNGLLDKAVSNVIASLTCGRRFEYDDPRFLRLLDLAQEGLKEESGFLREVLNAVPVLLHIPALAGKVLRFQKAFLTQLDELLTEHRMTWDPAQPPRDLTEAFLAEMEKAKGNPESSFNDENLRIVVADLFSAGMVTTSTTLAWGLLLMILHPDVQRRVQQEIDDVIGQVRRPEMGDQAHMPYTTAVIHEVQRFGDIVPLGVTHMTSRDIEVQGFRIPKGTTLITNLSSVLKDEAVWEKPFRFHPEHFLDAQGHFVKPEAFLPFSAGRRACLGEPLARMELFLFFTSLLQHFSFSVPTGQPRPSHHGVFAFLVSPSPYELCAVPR

For orientation: IC50 means the concentration that gives 50% inhibition. Take `C=CC(=O)N[C@@H]1CCC[C@@H](n2c(NC(=O)c3cccc(C(F)(F)F)c3)nc3cc(C)ccc32)C1` (racemic): the 50% inhibitory concentration (IC50) was above 50000 nM in data set [1]; 60 nM in data set [2]; 409 nM in data set [3]; above 3720 nM in data set [4]; above 10000 nM in [5].

One may read the solubility as the concentration that dissolves in the medium under given conditions. A high value points to a readily soluble substance. For orientation: clearance means the volume of plasma or blood freed of the substance per unit of time. Lower therefore signals inefficient removal. Usually AUC stands for the area under the concentration-time curve, a measure of exposure. Low values mean low exposure, high ones high exposure. For orientation: bioavailability means dose-corrected exposure relative to a reference, in per cent. Read a low bioavailability as little systemic uptake. `Cc1cc(C(=O)Nc2nc3cccc(C)c3n2[C@@H]2CCCCN(C(=O)/C=C/CN(C)C)C2)ccn1`: the IC50 in data set [6] was 2.11 nM; in data set [7] it was 3.05 nM; in [8] it was 1.01 nM; in data set [9], 68 nM; at Cytochrome P450 3A4, above 25000 nM; against Cytochrome P450 2D6, above 25000 nM. Further, the IC50 against Cytochrome P450 2C9 was above 25000 nM. Besides, in data set [10], the solubility was above 175 µM. For the same compound, the figures for the microsomal CLint in data set [11] and in [12] were 26 µL/min/mg and 62 µL/min/mg, respectively. The compound further showed a clearance in data set [13] of 68.5 mL/min/kg. The compound also returned an AUC in data set [14] of 3.53 µM·h. The compound also registered a bioavailability in data set [15] of 34%. The Drug metabolism in data set [16] is below 5%. In addition, the T/C is given as -65% in data set [17] and -6% in [19]. Further, the Time entry in [18] is “<= 14 hr”. The Activity is listed as -5% in the data set on Mus musculus [20] and -1.1% with Mus musculus [21].

What is called MRT is the average time that molecules of a dose stay in the body. Broadly, the Cmax is the peak of the concentration-time curve. As a reminder, the Tmax is the time from dosing to the highest level. As to `Cc1cc(C(=O)Nc2nc3cccc(Cl)c3n2[C@@H]2CCCCN(C(=O)/C=C/CN(C)C)C2)ccn1.Cl`, the clearance in [22] is 43.7 mL/min/kg. Moreover, the Vd in data set [23] came to 35.2 L/kg. In data set [24], the mean residence time (MRT) stood at 13.8 h. Also, the exposure (AUC) in data set [25] was 0.783 µM·h; in [26], 5.23 µM·h. For the same compound, the concentration in data set [27] peaked (Cmax) at 435 nM. Besides, in data set [28], the Tmax was 2.3 h. The compound further had a bioavailability in [29] of 67%.
